Bioassay records: PubChem BioAssay, The Scripps Research Institute Molecular Screening Center
Rows were chosen to be rich in hits. Some 1.8% of all compounds tested hit in one or more screens of this group.
NPY-Y2 PAM-ag – potentiates or activates human NPY-Y2 receptor | P49146 | cells expressing NPY-Y2, potentiator/agonist read-out | activation, % at 3.6 µM | actives 0.45% (n = 220,000) | AID 1359; in the data active = activation above about 27%;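 note: cells stimulated with NPY near EC25 plus isoproterenol at EC100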
NPY-Y1 PAM-ag – human NPY-Y1 potentiation or agonism, primary screen. NPY-Y1 expressing cells, potentiator/agonist activation. actives 0.37% (n = 220,000). P25929. activation, % at 3.6 µM; in the data active = activation above about 33%, passing the limit was not always enough;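 note: cells stimulated with NPY at EC10 then isoproterenol at EC100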
Target sequence (P25929 whole entry, looked up): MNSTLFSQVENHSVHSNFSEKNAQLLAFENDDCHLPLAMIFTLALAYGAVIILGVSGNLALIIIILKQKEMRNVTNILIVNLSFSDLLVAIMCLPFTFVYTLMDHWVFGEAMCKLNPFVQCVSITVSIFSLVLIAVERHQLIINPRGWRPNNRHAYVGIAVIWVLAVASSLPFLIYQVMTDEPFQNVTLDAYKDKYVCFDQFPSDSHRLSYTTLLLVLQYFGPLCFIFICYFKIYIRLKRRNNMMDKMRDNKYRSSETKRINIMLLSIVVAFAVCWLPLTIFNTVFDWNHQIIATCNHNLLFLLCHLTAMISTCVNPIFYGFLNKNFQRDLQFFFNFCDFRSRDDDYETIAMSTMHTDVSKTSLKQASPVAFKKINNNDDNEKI
NPY-Y1 antag – antagonists of human neuropeptide Y receptor Y1; HEK293-CNG Y1 cells, membrane potential fluorescence; NPY at EC95, then isoproterenol; actives 1% (n = 200,000); inhibition, % at 3.6 µM;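 active = inhibition above the campaign mean inhibition of all tested compounds plus 3 SD, cut at about 20% in these data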
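Material: HEK293 Y1/CNG channel cell line; also added: NPY (25 nM), isoproterenol (1 µM), Ro 20-1724 (25 µM); doses: one concentration, 3.6 µM, in 0.4% DMSO; schedule: compound incubation 1 h at room temperature, readout 45 min post-stimulation; technique: membrane potential fluorescence; measure: fluorescence ratio normalized to % inhibition between controls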
NPY-Y2 antag – blocks the human neuropeptide Y Y2 receptor. NPY-Y2 expressing cells, antagonist mode. inhibition, % at 2.7 µM. actives 0.99% (n = 140,000). AID 793; in the data active = inhibition above about 17%
NPY-Y1 antag ct – counter-screen for NPY-Y2 antagonists: human NPY-Y1 antagonism | inhibition, % at 3.6 µM | shares compounds with NPY-Y2 antag | actives 19% (n = 710) | cell-based NPY-Y1 antagonism counterscreen; in the data active = inhibition above about 20%;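 note: cells challenged with NPY then isoproterenol with cAMP sensed through a CNG channel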
NPY2 antag conf – human NPY-Y2 antagonism, confirmation; AID 1257; actives 32% (n = 710); inhibition, % at 2.8 µM; HEK293 NPY-Y2 CNG channel, membrane potential fluorescence; shares compounds with NPY-Y2 antag;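 active = mean inhibition of triplicate wells above the hit cutoff set in the primary screen, cut at about 17% in these data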
Numbers stand for hits; i = inactive; nt = no result shown.

SMILES | NPY-Y2 PAM-ag | NPY-Y1 PAM-ag | NPY-Y1 antag | NPY-Y2 antag | NPY-Y1 antag ct | NPY2 antag conf
CSC(=NC#N)N1CCN(c2ccc([N+](=O)[O-])cc2)CC1 | i | i | i | nt | nt | nt
CCOC(=O)N1CCN(C(=O)c2ccc3c(=O)n(-c4cc(OC)ccc4OC)c(=S)[nH]c3c2)CC1 | i | i | i | nt | nt | nt
O=C(NC(Nc1nc2ccc([N+](=O)[O-])cc2s1)(C(F)(F)F)C(F)(F)F)c1ccccc1Cl | 83 | 55 | i | 24 | i | i
O=C(C1CCC1)N1CCc2cc(S(=O)(=O)Nc3ccc4c(c3)OCO4)ccc21 | i | i | i | 19 | i | i
Cn1ccnc1SCC(=O)Nc1cccc(O)c1 | i | i | i | 17.7 | i | i
CN1CCN(CC(O)(c2ccc(Cl)cc2)c2ccc(Cl)cc2)CC1 | i | i | i | nt | nt | nt
CCCCCCCCNc1ncnc2ccccc12 | i | i | i | i | nt | nt
COc1ccc(N2CCN(Cc3nc4c(c(=O)n(C)c(=O)n4C)n3Cc3cccc(C)c3)CC2)cc1 | i | i | i | 24 | i | i
CCCn1c2ccccc2c2cc(C(=O)O)ccc21 | i | i | i | 19 | i | i
Nc1ccn([C@@H]2O[C@H](CO)[C@@H](O)C2O)c(=O)n1 (stereo not given in full) | i | i | i | nt | nt | nt
CCOc1ccc(NS(=O)(=O)c2ccc3c(c2)CCN3C(=O)C2CCC2)cc1 | i | i | i | i | nt | nt
CCC(c1nnnn1C1CCCCC1)N1CCN(C2CCCC2)CC1 (stereo not given) | i | i | i | 27 | i | i
NC(=O)Cn1c(S(=O)(=O)Cc2ccccc2)nc2ccccc21 | i | i | i | i | nt | nt
CN(C(=O)COC(=O)CNC(=O)C12CC3CC(CC(C3)C1)C2)C1CCS(=O)(=O)C1 (stereo not given) | i | i | i | i | nt | nt
CC(=O)c1cn(-c2ccc(Cl)cc2)c(=O)n(Cc2ccc(F)cc2)c1=O | i | i | i | nt | nt | nt
O=C(Nc1cc([N+](=O)[O-])ccc1Cl)c1ccc2c(c1)OCO2 | i | i | i | nt | nt | nt
COC(=O)/C(=C\c1ccc2c(c1)c1ccccc1n2C)NC(=O)c1ccccc1 | i | i | i | i | nt | nt
O=C(CSc1nc2ccccc2o1)c1ccc2c(c1)OCCO2 | i | i | i | 22 | i | 18
COc1ccc2c(c1OC)C(=O)N(c1ccc(C)cc1)C2=O | i | i | i | nt | nt | nt
Cc1cccc(OCCCSc2nc3ccc(C)cc3[nH]2)c1 | i | i | i | 17 | i | i
O=C(Nc1ccccc1)c1ccc(-c2ccc(Br)cc2)o1 | i | i | i | 29 | i | i
COC(=O)c1cc2occc2n1Cc1nc(-c2ccc(Cl)cc2)oc1C | i | i | i | i | nt | nt
CC1Cc2ccccc2N1C(=O)CN1CCC(C(N)=O)CC1 (stereo not given) | i | i | i | nt | nt | nt
N#Cc1nc(-c2ccc(Cl)cc2)oc1NCc1cccc2c1OCO2 | i | i | i | 20 | 21 | 20
O=C(C1CCN(Cc2ccc(Cl)cc2)CC1)N1CCN(C(c2ccccc2)c2ccccc2)CC1 | i | i | i | 20 | i | 32
SMILES | NPY-Y2 PAM-ag | NPY-Y1 PAM-ag | NPY-Y1 antag | NPY-Y2 antag | NPY-Y1 antag ct | NPY2 antag conf
C/C(=C/C(=O)Nc1cccc(F)c1)N1CCCC1 | i | i | i | nt | nt | nt
COC(=O)C1=C(C(=O)OC)SC2(S1)C(C(=O)OC)=C(C(=O)OC)SC1=C2c2cccc(C)c2NC1(C)C | i | i | i | 17.6 | i | 33.5
CC(=O)c1c(COC(=O)c2ccccc2Cl)nc2ccccc2[n+]1[O-] | i | i | nt | nt | nt | nt
Cc1nc2ccccc2c(=O)n1NC(=O)/C=C/c1ccc(Br)cc1 | i | i | i | 18.2 | i | i
Cc1c(N2C(=O)c3ccccc3C2(O)c2ccccc2)c(=O)n(-c2ccccc2)n1C (stereo not given) | i | i | nt | nt | nt | nt
Cc1ccc(Cc2nnc3n(-c4ccccc4)nc(C(=O)c4ccccc4)n3c2=O)cc1 | i | i | i | 17 | 40 | 67
COc1cc(CNCCCN2CCOCC2)c(Br)cc1OCC(=O)Nc1ccccc1C | i | i | i | nt | nt | nt
COc1ccccc1Oc1ccc2c(c1)C(=O)N(c1ccc(O)cc1)C2=O | i | i | i | 18 | i | i
COc1cccc(-c2nc(CS(=O)(=O)CC(=O)NCc3ccccc3OC)c(C)o2)c1 | i | i | i | 22.2 | i | i
Cc1c(Br)c([N+](=O)[O-])nn1CC(=O)Nc1c(C)n(C)n(-c2ccccc2)c1=O | i | i | i | i | nt | nt
Cc1cc([N+](=O)[O-])cc(C)c1OCC(=O)N/N=C/c1ccc(OC(=O)c2ccccc2)cc1 | i | i | i | 20 | i | i
O=C(N/N=C/c1cccc([N+](=O)[O-])c1)c1cc(-c2ccc3c4c(cccc24)CC3)n[nH]1 | i | i | i | i | nt | nt
CC(C)OC(=O)c1cccc(NC(=O)CSc2nnc(N)s2)c1 | i | i | i | nt | nt | nt
CCCCCCCCCS(=O)(=O)N/N=C/c1cccc([N+](=O)[O-])c1 | i | i | i | 24 | i | 21
CCOC(=O)N1CCC(n2c(SCC(=O)NCc3ccccc3)nc3ccccc3c2=O)CC1 | i | i | i | i | nt | nt
CN=C(C)/C(C(=O)OC)=C(/O)c1c(F)cccc1F | i | i | nt | nt | nt | nt
Cc1cccc(C)c1NC(=O)CCCSc1nnc(-c2ccc(Cl)cc2)n1-c1ccccc1 | i | i | i | 18 | i | i
Fc1cccc(CSc2ccc(-c3ccc4c(c3)OCO4)nn2)c1 | i | i | i | 19 | i | i
COc1ccc(OC)c(CN2CCN(Cc3cccc4ccccc34)CC2)c1 | i | i | i | nt | nt | nt
O=C(c1ccc(Cl)cc1)c1c[nH]c(C(=O)NNc2ccccc2)c1 | i | i | i | nt | nt | nt
CCOc1cc(/C=C(\C#N)C(=O)Nc2ccccc2[N+](=O)[O-])ccc1OCc1cccc2ccccc12 | i | i | i | nt | nt | nt
COc1ccc(CSc2n[nH]c(C)n2)cc1Br | i | i | i | i | nt | nt
O=C(NC1CCCCCC1)c1ccc(S(=O)(=O)NCc2ccco2)cc1 | i | i | i | 21 | i | i
COC(=O)C(C)N(C(=O)c1ccc(C(=O)c2ccccc2)cc1)c1c(C)cccc1C (stereo not given) | i | i | i | 19 | i | i
COc1ccc(NC(=O)CSc2nc3ccccc3c(=O)n2CCCN2CCCCC2)c(OC)c1 | i | i | i | 24 | i | 20
SMILES | NPY-Y2 PAM-ag | NPY-Y1 PAM-ag | NPY-Y1 antag | NPY-Y2 antag | NPY-Y1 antag ct | NPY2 antag conf
CC(C)N1CCC(N2CCN(Cc3cc4c(cc3Cl)OCO4)CC2CCO)CC1 (stereo not given) | i | i | i | nt | nt | nt
COC(=O)c1[nH]c2ccccc2c1NC(=O)CN1CCN(C/C=C/c2ccccc2)CC1 | i | i | i | i | nt | nt
CCOC(=O)c1c(NC(=O)CSc2nnc(C)s2)sc2c1CCC(C)C2 (stereo not given) | i | i | i | 23 | 25 | i
Cc1ccc(CNC(=O)Cn2c(=O)c3sccc3n(Cc3ccc([N+](=O)[O-])cc3)c2=O)cc1 | i | i | i | i | nt | nt
CN(CC(=O)Nc1ccc(C#N)cc1)Cc1ccc(Cl)cc1 | i | i | i | 18.1 | i | i
CN(C)c1ccc(/C=C2\SC(=O)N(CC(O)Cn3c4ccccc4c4ccccc43)C2=O)cc1 (stereo not given) | i | i | i | 21 | 26 | i
CCC1(C)Cc2ccccc2C(=S)N1 (stereo not given) | i | i | i | nt | nt | nt
COC(=O)c1sccc1NC(=S)N1CCN(c2ccccc2F)CC1 | i | i | i | 18 | i | i
O=C(NCCN1CCOCC1)c1ccccc1-c1ccccc1 | i | i | i | i | nt | nt
